How the values were obtained:
[1] = tested on: L1210; experiment: Cytotoxicity against mouse L1210 cells at 3.75 ug by disk diffusion assay; type: functional
Procedure, shortened: (§1)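 15 µL of sample dried overnight on 6.5 mm filter disk. Disk placed near edge of 60 mm dish of cells plated in soft agar, incubated 7-10 days. Zone of inhibition measured from disk edge to start of normal-sized colony formation, disk diameter taken as 200 units. Overly toxic samples diluted 1:4 or 1:10 and retested.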

[2] = Cytotoxicity against human H125M cells at 60 ug by disk diffusion assay; type: functional; procedure, shortened: as §1
[3] = Cytotoxicity against human CFU-GM cells at 60 ug by disk diffusion assay; type: functional; procedure, shortened: as §1
[4] = tested on: MC-38; experiment: Cytotoxicity against mouse Colon 38 cells at 3.75 ug by disk diffusion assay; type: functional; procedure, shortened: as §1
[5] = tested on: L1210; experiment: Cytotoxicity against mouse L1210 cells at 60 ug by disk diffusion assay; type: functional; procedure, shortened: as §1
[6] = Inhibition of bovine heart mitochondrial complex1 activity; set-up: species or system Bos taurus
Procedure, shortened: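 Bovine heart submitochondrial particles, 15 µg/mL, in 0.25 M sucrose, 1 mM MgCl2, 50 mM phosphate pH 7.5. Inhibitor added at various concentrations and equilibrated 5 min. Reaction started with 150 µM NADH and followed spectrophotometrically at 340 nm. IC50 derived.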

[7] = Cytotoxicity against human CFU-GM cells at 15 ug by disk diffusion assay; type: functional; procedure, shortened: as §1
[8] = Cytotoxicity against human CFU-GM cells at 3.75 ug by disk diffusion assay; type: functional; procedure, shortened: as §1
[9] = tested on: MC-38; experiment: Cytotoxicity against mouse Colon 38 cells at 15 ug by disk diffusion assay; type: functional; procedure, shortened: as §1
[10] = tested on: MC-38; experiment: Cytotoxicity against mouse Colon 38 cells at 60 ug by disk diffusion assay; type: functional; procedure, shortened: as §1
[11] = tested on: HCT-116; experiment: Cytotoxicity against human HCT116 cells at 60 ug by disk diffusion assay; type: functional; procedure, shortened: as §1
[12] = tested on: HCT-116; experiment: Cytotoxicity against human HCT116 cells; type: functional, cell-based
[13] = tested on: CCRF-CEM; experiment: Cytotoxicity against human CEM cells at 60 ug by disk diffusion assay; type: functional; procedure, shortened: as §1
[14] = tested on: L1210; experiment: Cytotoxicity against mouse L1210 cells at 15 ug by disk diffusion assay; type: functional; procedure, shortened: as §1

Compound | inhibition zone (IZ) [1] [Zone units] | inhibition zone (IZ) [2] [Zone units] | inhibition zone (IZ) [3] [Zone units] | inhibition zone (IZ) [4] [Zone units] | inhibition zone (IZ) [5] [Zone units] | IC50 [6] [nM] | inhibition zone (IZ) [7] [Zone units] | inhibition zone (IZ) [8] [Zone units] | inhibition zone (IZ) [9] [Zone units] | inhibition zone (IZ) [10] [Zone units] | inhibition zone (IZ) [11] [Zone units] | IC50 [12] [nM] | inhibition zone (IZ) [13] [Zone units] | inhibition zone (IZ) [14] [Zone units]
CCCCCCCCCC[C@@H](O)[C@H]1CC[C@H]([C@H]2CC[C@H]([C@@H](O)CCCCCCCCCC[C@@H](O)CC3=C[C@H](C)OC3=O)O2)O1 | 50 | 250 | 600 | 650 | 400 | 3.3 | 100 | 0 | 750 | 800 | 600 | 27 | 100 | 400
CCCCCCCCCC[C@@H](O)[C@H]1CC[C@@H]([C@@H]2CC[C@H]([C@@H](O)CCCCCCCCCC[C@@H](O)CC3=C[C@H](C)OC3=O)O2)O1 | 150 | 500 | 350 | 650 | 200 | 2.5 | 250 | 100 | 800 | 600 | 550 | 5.6 | 150 | 300

Source: ChEMBL document CHEMBL1152304, “Alteration of the bis-tetrahydrofuran core stereochemistries in asimicin can affect the cytotoxicity” (J Med Chem, 2008)
